Four compounds from ChEMBL document CHEMBL1126752, “Synthesis and biological activity of cis-(3aR)-(-)-2,3,3a,4,5,9b-hexahydro- 3-propyl-1H-benz[e]indole-9-carboxamide: a potent and selective 5-HT1A receptor agonist with good oral availability” (J Med Chem, 1993) can be followed below.

Calls of active or inactive are those of the source.

Series [1] deals with T1, 5-hydroxytryptamine receptor 1A (Homo sapiens, UniProt P08908).
T1 sequence (P08908 whole entry): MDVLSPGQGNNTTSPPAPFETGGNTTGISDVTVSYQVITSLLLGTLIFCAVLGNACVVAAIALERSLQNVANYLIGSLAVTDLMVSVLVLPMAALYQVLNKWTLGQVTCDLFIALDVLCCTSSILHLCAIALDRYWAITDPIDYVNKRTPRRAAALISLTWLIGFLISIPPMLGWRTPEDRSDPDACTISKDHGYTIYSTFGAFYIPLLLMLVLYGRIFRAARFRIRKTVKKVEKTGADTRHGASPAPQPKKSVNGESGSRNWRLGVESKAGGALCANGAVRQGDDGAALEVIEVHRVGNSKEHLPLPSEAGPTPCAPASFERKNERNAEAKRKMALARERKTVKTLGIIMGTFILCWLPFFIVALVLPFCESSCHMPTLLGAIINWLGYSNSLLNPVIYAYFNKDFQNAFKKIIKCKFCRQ
Kind of series: Binding affinity against [3H]8-OH-DPAT-labeled 5-hydroxytryptamine 1A receptor sites in cloned CHO cells. The series is classed as cell-based. Put shortly: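 Competition binding against [3H]-8-OH-DPAT (85 Ci/mmol, 1.2 nM) using 11 dilutions of test compound. Receptor was cloned mammalian 5-HT1A expressed in CHO-K1 cells. IC50 from a one-site nonlinear least-squares fit, converted to Ki by Cheng-Prusoff. Ki reported ±SEM.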

Series [2] in a line: Half-life in rats. The following applies: rat, in vivo. Format: ADME, organism-based. The procedure, abridged: (§1)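 Male Sprague-Dawley rats (300 g) sampled from arterial catheters 24 h after surgery over 10-24 h. Dosing was 5 µmol/kg iv and 40 µmol/kg po, with oral rats fasted 18 h. Parent drug in blood measured by GC/MS after pH 11 dichloromethane extraction with internal standard, samples run in duplicate. Availability from po/iv AUC ratio (n = 4).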

In series [3] the test system is Felis catus. Kind of series: Maximum decrease in blood pressure observed following 1 mg/kg dose in anesthetized cat. Also noted: unit not given here. The series is classed as functional. Put shortly: (§2)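 Adult cats (2.5-4.0 kg) anesthetized with ketamine 11 mg/kg im then chloralose 80 mg/kg iv. Animals paralyzed with gallamine, ventilated, and kept at 37-38 °C. Blood pressure recorded via femoral artery. Sympathetic activity quantified by cumulative integration. Increasing doses given iv cumulatively at 20-min intervals.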

In series [4] the test system is Felis catus. In words: Maximum decrease in sympathetic nerve discharge in anesthetized cat. The series is classed as functional. The procedure, abridged: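 Cats (2.5-4.0 kg) anesthetized with ketamine 11 mg/kg im then chloralose 80 mg/kg iv, paralyzed with gallamine and ventilated, rectal temperature kept at 37-38 °C. Increasing iv doses given cumulatively at 20-min intervals; sympathetic activity quantified by cumulative integration and expressed as percent of control.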

For series [5], the system named is Felis catus. In words: Percent arterial blood pressure at sympathetic nerve discharge in anesthetized cat. The series is classed as functional. The procedure, abridged: as §2
For series [6], the system named is Felis catus. Kind of series: Inhibition of sympathetic nerve discharge (SND) in anesthetized cat. Format: functional. Put shortly:
as §2

Series [7] has as its system Mus musculus. Kind of series: Swimming activity of the treated mice/control mice at 39 umol/kg, sc. The series is classed as functional.
Series [8] has as its system Mus musculus. Kind of series: Swimming activity of the treated mice/control mice at 12 umol/kg, sc (p < 0.001). Format: functional.
Series [9] concerns Mus musculus. Kind of series: Swimming activity of the treated mice/control mice at 3.9 umol/kg, sc. Format: functional.
Series [10] has as its system Rattus norvegicus. Kind of series: 5-HTP accumulation in corpus striatum of reserpinized rats following subcutaneous administration. Format: functional. The following applies: sc.
The species named for series [11] is Rattus norvegicus. In words: Inhibition of 5-HT1A cell firing in rats. The series is classed as functional. Put shortly: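 Male Sprague-Dawley rats (280-330 g) under chloral hydrate anesthesia (400 mg/kg ip), drug given iv via femoral vein in distilled water. Dorsal raphe serotonergic neurons recorded extracellularly and confirmed histologically by dye deposit. Firing rate followed by integrated ratemeter.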

The subject of series [12] is Rattus norvegicus. In words: 5-HTP accumulation in hemispheres of reserpinized rats following subcutaneous administration. Format: functional. The settings on record: sc.
The test system of series [13] is Rattus norvegicus. Kind of series: 5-HTP accumulation in limbic system of reserpinized rats following subcutaneous administration. Format: functional. The following applies: sc.
Series [14] relates to Rattus norvegicus. Kind of series: DOPA accumulation in corpus striatum of reserpinized rats following subcutaneous administration at highest dose tested (50 umol/kg); Inactive. The series is classed as functional, organism-based.
In series [15] the test system is Rattus norvegicus. In words: DOPA accumulation in hemispheres of reserpinized rats following subcutaneous administration at highest dose tested (50 umol/kg); Inactive. Format: functional, organism-based.
Series [16] concerns Rattus norvegicus. Kind of series: DOPA accumulation in limbic system of reserpinized rats following subcutaneous administration at highest dose tested (50 umol/kg); Inactive. The series is classed as functional, organism-based.
In series [17] the test system is Rattus norvegicus. In words: In vivo motor activity at 12.5 umol/kg (sc) in male rats expressed as accumulated counts/30 min (p < 0.001). The series is classed as functional.
The species named for series [18] is Rattus norvegicus. In words: Compound was tested for gross behavioral response in rats; partial 5-HT syndrome. Format: functional, organism-based.
For series [19], the system named is Rattus norvegicus. Kind of series: Oral availability obtained from blood plasma levels of the parent compound following 5 umol /kg intravenous and 40 umol /kg peroral administration. Format: functional, organism-based. The procedure, abridged: as §1
Series [20] relates to Mus musculus. In words: Effect on hypothermia in mice following peroral administration. The settings on record: po.
The subject of series [21] is Mus musculus. In words: Effect on hypothermia in mice following subcutaneous administration. The following applies: sc.
Series [22] is described as follows: Half-life time in rats. Format: ADME, organism-based. The following applies: rat, in vivo. The procedure, abridged: (§3)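 Male Sprague-Dawley rats (300 g) with arterial catheters, sampled from 24 h after surgery for 10-24 h; oral groups starved 18 h with free water. Blood levels measured by GC/MS with internal standard, samples run in duplicate. Availability from po vs iv AUC (n = 4), dosed 1 μmol/kg iv and 20 μmol/kg po.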

The test system of series [23] is Mus musculus. In words: Swimming activity of the treated mice/control mice at 1.2 umol/kg, sc. Format: functional.
For series [24], the system named is Mus musculus. In words: Swimming activity of the treated mice/control mice at 4.0 umol/kg, sc (p < 0.001). The series is classed as functional.
The test system of series [25] is Mus musculus. Kind of series: Swimming activity of the treated mice/control mice at 41 umol/kg, sc (p < 0.001). Format: functional.
For series [26], the system named is Rattus norvegicus. Kind of series: In vivo motor activity at 0.2 umol/kg (sc) in male rats expressed as accumulated counts/30 min (p < 0.05). Format: functional.
The subject of series [27] is Rattus norvegicus. Kind of series: 5-HTP accumulation in corpus striatum of reserpinized rats following peroral administration. The series is classed as functional. The following applies: po.
Series [28] has as its system Rattus norvegicus. Kind of series: 5-HTP accumulation in hemispheres of reserpinized rats following peroral administration. Format: functional. The following applies: po.
The test system of series [29] is Rattus norvegicus. In words: 5-HTP accumulation in limbic system of reserpinized rats following peroral administration. The series is classed as functional. The following applies: po.
In series [30] the test system is Rattus norvegicus. Kind of series: DOPA accumulation in corpus striatum of reserpinized rats following peroral administration at highest dose tested (50 umol/kg); Inactive. Format: functional, organism-based.
Series [31] concerns Rattus norvegicus. Kind of series: DOPA accumulation in hemispheres of reserpinized rats following peroral administration at highest dose tested (50 umol/kg); Inactive. The series is classed as functional, organism-based.
Series [32] concerns Rattus norvegicus. Kind of series: DOPA accumulation in limbic system of reserpinized rats following peroral administration at highest dose tested (50 umol/kg); Inactive. The series is classed as functional, organism-based.
Series [33] deals with Rattus norvegicus. In words: In vivo motor activity at 61 umol/kg (po) in male rats expressed as accumulated counts/30 min (p < 0.001). The series is classed as functional.
Series [34] is filed under the species Rattus norvegicus. In words: Compound was tested for gross behavioral response in rats; full-blown 5-HT syndrome. Format: functional, organism-based.
Series [35] has as its system Rattus norvegicus. Kind of series: Oral availability obtained from blood plasma levels of the parent compound following 1 uMol /kg intravenous and 20 umol /kg peroral administration. The series is classed as functional, organism-based. Put shortly:
as §3

The subject of series [36] is Rattus norvegicus. In words: In vivo motor activity at 10 umol/kg (po) in male rats expressed as accumulated counts/30 min (p < 0.05).
The subject of series [37] is Mus musculus. Kind of series: Swimming activity of the treated mice/control mice at 12 umol/kg, sc. Format: functional.
The test system of series [38] is Rattus norvegicus. Kind of series: In vivo motor activity at 50 umol/kg (sc) in male rats expressed as accumulated counts/30 min. The series is classed as functional.

In general, Ki refers to a dissociation constant, usually derived from enzyme kinetics or from competition with a known ligand. Broadly, the half-life is the time needed for the level to fall by half in the phase considered. What is called ED50 is the dose at which the effect has come halfway, by size or by number of responders. In turn, `CCCN1CCC2c3c(cccc3C(N)=O)CCC21` (racemic) registered a Ki in [1] of 2.9 nM. In series [2], this compound returned a half-life of 1.5 h. Also, the figures for the Max decrease with Felis catus [3] and with Felis catus [4] were 63 and 33, respectively. In addition, in the series on Felis catus [5], the BP was 82%. Also, the ED50 with Felis catus [6] came to 0.1 µmol/kg; with Rattus norvegicus [10], 0.95 µmol/kg; in the series filed under Rattus norvegicus [11] it was 0.009 µmol/kg; in the series with Rattus norvegicus [12], 1.25 µmol/kg; in the series with Rattus norvegicus [13], 0.93 µmol/kg; with Mus musculus [20], 28 µmol/kg. This compound also returned a 50% effective dose (ED50) in the series on Mus musculus [21] of 3.8 µmol/kg. Moreover, the Swimming activity with Mus musculus [7] is on record as 2.9; with Mus musculus [8] it was 6.6; with Mus musculus [9], 1.2. Also, the NA result in the series on Rattus norvegicus [14], in the series on Rattus norvegicus [15] and in the series on Rattus norvegicus [16] was “inactive” throughout. Besides, in the series on Rattus norvegicus [17], the “Accumulated counts/30 min” value came out at 88. In addition, the Response entry in the series filed under Rattus norvegicus [18] is “Partially active”. Also, in the series with Rattus norvegicus [19], the bioavailability worked out at 70%.
On to `CCCN(CCC)C1CCc2cccc(O)c2C1` (racemic) [8-OH-DPAT], for which the half-life in [22] came to 1 h. The Max decrease in the series on Felis catus [3] turned out to be 57; with Felis catus [4] it was 2. The compound also registered a BP in the series with Felis catus [5] of 66%. Besides, the ED50 with Felis catus [6] is 0.03 µmol/kg; in the series on Rattus norvegicus [27], 7.9 µmol/kg; with Rattus norvegicus [10], 0.052 µmol/kg; in the series filed under Rattus norvegicus [11] it was 0.006 µmol/kg; in the series on Rattus norvegicus [28] it was 7.6 µmol/kg; in the series on Rattus norvegicus [12], 0.063 µmol/kg. The 50% effective dose (ED50) in the series with Rattus norvegicus [29] worked out at 3 µmol/kg; in the series on Rattus norvegicus [13], 0.052 µmol/kg; in the series with Mus musculus [20], 30 µmol/kg; in the series on Mus musculus [21], 3 µmol/kg. Moreover, the Swimming activity in the series with Mus musculus [23] is on record as 0.9 T/C; in the series on Mus musculus [8], 4.6 T/C; in the series on Mus musculus [24], 6.7 T/C; in the series with Mus musculus [25], 3.4 T/C. Also, the “Accumulated counts/30 min” value was 66 in the series on Rattus norvegicus [26], 883 in the series with Rattus norvegicus [33] and 17 in the series with Rattus norvegicus [36]. In addition, the ED50 entry in the series with Rattus norvegicus [30], with Rattus norvegicus [14], with Rattus norvegicus [31], with Rattus norvegicus [15], with Rattus norvegicus [32] and in the series with Rattus norvegicus [16] was “inactive” in each case. Besides, the Response entry in the series filed under Rattus norvegicus [34] was “Active”. Also, in the series with Rattus norvegicus [35], the bioavailability is 2.4%.
As for `CCCN1CCC2c3c(cccc3C(N)=O)CC[C@@H]21` (single isomer, unassigned; (+)-3a), the ED50 result in the series with Rattus norvegicus [14], with Rattus norvegicus [15] and in the series with Rattus norvegicus [16] was “inactive” each time. The Response entry in the series listed under Rattus norvegicus [18] is “Partially active”.
As to `CCCN1CCC2c3c(cccc3C(N)=O)CC[C@@H]21` (single isomer, unassigned; (+)-3b), in series [1], the inhibition constant Ki is over 1440 nM. The Swimming activity was found to be 1.1 in the series on Mus musculus [7] and 1.2 in the series on Mus musculus [37]. Moreover, the “Accumulated counts/30 min” value in the series on Rattus norvegicus [38] was 9.
